In general, pIC50 refers to −log10 of the IC50, conventionally taken in molar units. One may read the efflux ratio as the permeability from basolateral to apical divided by that in the opposite direction, in the common usage.

SMILES strings stand for the structures. pIC50: −log10 of the molar value. The source made the active and inactive calls. The calls are words filed in the database; no cut-off is given here. Where only a bound is given, the exact number is not on record here.

Data set [1] deals with T1, N-lysine methyltransferase KMT5A (Homo sapiens) (UniProt Q9NQR1).
T1 sequence (whole entry): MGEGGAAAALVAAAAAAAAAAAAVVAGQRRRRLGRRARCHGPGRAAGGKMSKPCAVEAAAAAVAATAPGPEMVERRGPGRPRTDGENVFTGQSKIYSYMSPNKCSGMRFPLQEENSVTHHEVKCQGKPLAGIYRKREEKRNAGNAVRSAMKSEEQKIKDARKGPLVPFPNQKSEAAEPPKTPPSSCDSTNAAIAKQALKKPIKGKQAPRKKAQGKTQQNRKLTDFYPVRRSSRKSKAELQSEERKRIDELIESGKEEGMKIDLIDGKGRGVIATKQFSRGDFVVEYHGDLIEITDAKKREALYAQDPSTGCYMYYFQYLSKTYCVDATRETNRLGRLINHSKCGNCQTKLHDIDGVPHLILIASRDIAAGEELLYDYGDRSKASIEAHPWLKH
In words: Binding affinity to wild type SETD8 catalytic domain (unknown origin) (234 to 380 residues) expressed in Escherichia coli assessed as covalent adduct formation at 20 to 200 uM incubated for 3 hrs by LC-MSD-TOF analysis. The note with it: dose 20-200 µM.

Data set [2] has as its target T2, N-lysine methyltransferase KMT5A (Homo sapiens, UniProt Q9NQR1).
T2 sequence (Q9NQR1 whole entry): T1 sequence (whole entry)
As to the kind of experiment: Inhibition of recombinant SETD8 catalytic domain (unknown origin) (232 to 393 residues) expressed in Escherichia coli assessed as reduction in incorporation of [3H]-labeled methyl group into biotinylated H4 (1 to 24) peptide measured after 1 hr using [3H-SAM] by scintillation proximity assay. A general note: In a scintillation proximity assay essentially only radioactivity close to the scintillant gives light.

Data set [3] in a line: Permeability of compound. The note with it: not told; read-out: permeability. The class given is ADME.
The species named for data set [4] is Homo sapiens. As to the kind of experiment: Binding affinity to human recombinant N-terminal His-tagged SETD8 C311S mutant (234 to 380 residues) expressed in Escherichia coli assessed as covalent adduct formation at 20 to 200 uM incubated for 3 hrs by LC-MSD-TOF analysis. The conditions noted are these: dose 20-200 µM.
The species named for data set [5] is Homo sapiens. In words: Binding affinity to human recombinant N-terminal His-tagged SETD8 C343S mutant (234 to 380 residues) expressed in Escherichia coli assessed as covalent adduct formation at 20 to 200 uM incubated for 3 hrs by LC-MSD-TOF analysis. The conditions noted are these: dose 20-200 µM.
Data set [6] has as its target N-lysine methyltransferase SMYD2 (Homo sapiens) (UniProt Q9NRG4). As to the kind of experiment: Binding affinity to SMYD2 (unknown origin) by mass-spectrometric analysis.
Data set [7] addresses T3, Histone-lysine N-methyltransferase SMYD3 (Homo sapiens) (UniProt Q9H7B4).
T3 sequence (whole entry): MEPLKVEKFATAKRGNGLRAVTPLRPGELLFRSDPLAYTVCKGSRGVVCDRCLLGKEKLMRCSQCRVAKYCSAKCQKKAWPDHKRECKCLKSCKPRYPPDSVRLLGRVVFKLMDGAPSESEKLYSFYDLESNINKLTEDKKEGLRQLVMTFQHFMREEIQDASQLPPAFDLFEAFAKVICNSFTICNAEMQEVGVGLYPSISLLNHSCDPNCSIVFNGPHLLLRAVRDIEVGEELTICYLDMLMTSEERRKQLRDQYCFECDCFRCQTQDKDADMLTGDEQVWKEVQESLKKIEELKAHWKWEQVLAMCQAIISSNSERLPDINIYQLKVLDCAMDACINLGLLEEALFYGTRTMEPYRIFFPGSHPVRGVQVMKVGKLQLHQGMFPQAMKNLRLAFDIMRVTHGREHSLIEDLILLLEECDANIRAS
In words: Binding affinity to SMYD3 (unknown origin) by mass-spectrometric analysis.

Data set [8] has as its target T1, N-lysine methyltransferase KMT5A (Homo sapiens). In words: Inhibition of wild type SETD8 catalytic domain (unknown origin) (234 to 380 residues) expressed in Escherichia coli assessed as compound-adduct monomer formation by measuring residual activity at 20 to 200 uM using varying levels of biotinylated H4 (1 to 24) peptide substrate measured after 1 hr in presence of [3H-SAM] by scintillation counting assay. The conditions noted are these: dose 20-200 µM. In short, it runs like this: (§1)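 The adduct was purified by gel filtration, giving monomer and dimer fractions that interconvert after a short time. Each fraction was tested in the enzymatic assay, and residual activity was expressed relative to wild-type SETD8.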

Data set [9] has the same target. As to the kind of experiment: Inhibition of wild type SETD8 catalytic domain (unknown origin) (234 to 380 residues) expressed in Escherichia coli assessed as compound-adduct dimer formation by measuring residual activity at 20 to 200 uM using varying levels of biotinylated H4 (1 to 24) peptide substrate measured after 1 hr in presence of [3H-SAM] by scintillation counting assay. The note with it: dose 20-200 µM. In short, it runs like this: as §1

Data set [10] deals with Histone-lysine N-methyltransferase EZH2 (Homo sapiens) (UniProt Q15910). As to the kind of experiment: Binding affinity to PRC2 (unknown origin) by mass-spectrometric analysis.
Sequence of Histone-lysine N-methyltransferase EZH2 (Homo sapiens) (Q15910 whole entry, looked up, the tested form may be a part): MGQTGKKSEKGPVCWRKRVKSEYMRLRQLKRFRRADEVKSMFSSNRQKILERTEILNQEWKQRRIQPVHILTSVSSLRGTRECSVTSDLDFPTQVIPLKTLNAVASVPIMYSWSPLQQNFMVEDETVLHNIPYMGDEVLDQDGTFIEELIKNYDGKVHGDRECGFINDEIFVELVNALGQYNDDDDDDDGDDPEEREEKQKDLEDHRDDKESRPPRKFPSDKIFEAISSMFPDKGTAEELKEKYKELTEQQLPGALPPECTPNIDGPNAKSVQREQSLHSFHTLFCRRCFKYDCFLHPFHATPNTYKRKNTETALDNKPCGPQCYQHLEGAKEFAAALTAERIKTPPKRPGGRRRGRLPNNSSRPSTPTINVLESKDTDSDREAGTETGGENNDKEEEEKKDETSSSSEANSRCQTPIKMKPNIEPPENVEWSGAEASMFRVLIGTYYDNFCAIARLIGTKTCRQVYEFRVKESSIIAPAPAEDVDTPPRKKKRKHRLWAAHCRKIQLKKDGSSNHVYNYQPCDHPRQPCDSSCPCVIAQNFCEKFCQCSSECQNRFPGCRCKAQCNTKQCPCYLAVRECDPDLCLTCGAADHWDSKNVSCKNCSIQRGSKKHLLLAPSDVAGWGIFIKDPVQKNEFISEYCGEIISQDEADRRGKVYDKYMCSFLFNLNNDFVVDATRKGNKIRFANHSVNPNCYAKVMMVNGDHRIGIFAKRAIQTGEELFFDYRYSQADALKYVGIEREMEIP
Data set [11] deals with T1, N-lysine methyltransferase KMT5A (Homo sapiens). As to the kind of experiment: Binding affinity to wild type SETD8 catalytic domain (unknown origin) (234 to 380 residues) expressed in Escherichia coli assessed as covalent adduct formation at 20 to 200 uM incubated for 3 hrs in presence of GSH by LC-MSD-TOF analysis. The conditions noted are these: dose 20-200 µM.
In data set [12] the target is T2, N-lysine methyltransferase KMT5A. As to the kind of experiment: Inhibition of recombinant SETD8 catalytic domain (unknown origin) (232 to 393 residues) expressed in Escherichia coli assessed as reduction in incorporation of [3H]-labeled methyl group into biotinylated H4 (1 to 24) peptide measured after 5 hrs using [3H-SAM] by scintillation proximity assay. The method, boiled down:
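SETD8 catalytic domain (residues 232–393) was expressed in E. coli and purified. Compound was preincubated with the enzyme for a set time (1 h or 5 h) before a scintillation proximity methylation assay. IC50 was taken from a fitted concentration–response curve.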

Data set [13] concerns the target T1, N-lysine methyltransferase KMT5A (Homo sapiens). As to the kind of experiment: Inhibition of SETD8 in human HeLa cells assessed as reduction in monomethylation of H4K20 up to 10 uM. The class given is cell-based. The conditions noted are these: dose microM <=10.
Data set [14] is described as follows: Efflux ratio of compound. The class given is ADME. The note with it: not told.

Sequence of N-lysine methyltransferase SMYD2 (Homo sapiens) (Q9NRG4 whole entry): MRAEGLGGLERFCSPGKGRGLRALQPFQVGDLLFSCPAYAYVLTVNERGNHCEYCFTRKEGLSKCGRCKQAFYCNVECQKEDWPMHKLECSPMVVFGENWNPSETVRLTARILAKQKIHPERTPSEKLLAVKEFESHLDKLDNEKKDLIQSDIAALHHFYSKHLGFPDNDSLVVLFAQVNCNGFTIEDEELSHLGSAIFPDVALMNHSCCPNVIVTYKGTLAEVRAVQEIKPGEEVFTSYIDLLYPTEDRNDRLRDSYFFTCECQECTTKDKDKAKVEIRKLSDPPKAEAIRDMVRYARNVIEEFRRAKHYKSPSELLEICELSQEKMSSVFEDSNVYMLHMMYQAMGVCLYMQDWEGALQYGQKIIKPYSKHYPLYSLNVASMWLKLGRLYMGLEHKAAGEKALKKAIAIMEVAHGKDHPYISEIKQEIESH

As to `C=CC(=O)NCCCN(C)c1nc(N2CCCC2)nc2cc(OC)c(OC)cc12`, the outcome in data set [1] was inactive. Besides, the pIC50 in data set [2] was less than 3.70.
Regarding `C=CC(=O)NCCCNc1nc(N2CCCC2)nc2cc(OC)c(OC)cc12`, the Papp in [3] stood at 0.44 ×10⁻⁶ cm/s. For the same compound, the outcome (in data set [1]; in the data set listed under Homo sapiens [5]; in data set [11]) was Active. Moreover, the outcome (in the data set listed under Homo sapiens [4]; in [6]; in data set [7]; in [10]) was inactive. Also, the pIC50 in data set [2] is 5.16; in data set [12], 6.09. Moreover, the Activity in data set [8] and in data set [9] was 10% throughout. The inhibition result in data set [13] is “inactive”. Further, in data set [14], the efflux ratio amounted to 137.

These data come from ChEMBL document CHEMBL4673205, “Structure-Based Design of a Covalent Inhibitor of the SET Domain-Containing Protein 8 (SETD8) Lysine Methyltransferase” (J Med Chem, 2016).
